In brackets after ≈: the same amount, converted by molar mass.
Assays:
[1] = target: Serine/threonine-protein kinase pim-2 (Homo sapiens, UniProt Q9P1W9); experiment: Inhibition of human full-length Pim2 expressed in Escherichia coli assessed as phosphorylation of biotinylated BAD peptide at Ser 112 preincubated for 30 mins followed by substrate addition measured after 1 hr by HTRF assay
Summary of the method: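 Cell-free kinase assay using recombinant Pim-1 or Pim-2. Read-out is phosphorylation of a short BAD peptide sequence spanning Ser-112.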

[2] = target: Serine/threonine-protein kinase pim-1 (Homo sapiens, UniProt P11309); experiment: Inhibition of human full-length Pim1 expressed in Escherichia coli assessed as phosphorylation of biotinylated BAD peptide at Ser-112 preincubated for 30 mins followed by substrate addition measured after 1 hr by HTRF assay
Sequence of Serine/threonine-protein kinase pim-1 (P11309 whole entry): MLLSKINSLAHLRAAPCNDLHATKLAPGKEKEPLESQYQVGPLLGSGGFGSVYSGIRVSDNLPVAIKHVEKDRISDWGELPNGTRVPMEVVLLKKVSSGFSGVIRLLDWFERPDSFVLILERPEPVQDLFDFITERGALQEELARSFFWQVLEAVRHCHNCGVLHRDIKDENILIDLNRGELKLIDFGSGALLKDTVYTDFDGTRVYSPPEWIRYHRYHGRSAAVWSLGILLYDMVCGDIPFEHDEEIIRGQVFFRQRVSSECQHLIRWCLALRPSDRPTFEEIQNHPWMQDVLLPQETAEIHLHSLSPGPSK

[3] = target: Serine/threonine-protein kinase PIM (Homo sapiens, UniProt P11309+Q9P1W9+Q86V86); experiment: Inhibition of Pim1/2 in human KMS-12-BM cells assessed as phosphorylation of full-length BAD protein at Ser-112 incubated for 110 mins by flow cytometric analysis in presence of 20% FBS; type: cell-based
Summary of the method: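 Cell assay in KMS-12-BM, a multiple myeloma line with relatively high endogenous Pim-1/2. Pim-dependent phosphorylation of full-length endogenous BAD at Ser-112 measured.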

[4] = Equilibrium solubility of compound in PBS by HPLC analysis; type: physicochemical
[5] = Drug metabolism in human liver microsomes assessed as compound turnover at 1 uM incubated for 30 mins; type: ADME; details: read-out: Drug metabolism
[6] = Oral bioavailability in Sprague-Dawley rat at 5 mg/kg; type: ADME, organism-based; details: in vivo
Summary of the method: (§1)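 Pharmacokinetics in male Sprague–Dawley rats. Clearance also expressed as a percentage of liver blood flow. Oral bioavailability determined.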

[7] = Clearance in Sprague-Dawley rat at 2 mg/kg, iv; type: ADME, organism-based; details: in vivo; summary of the method: as §1
[8] = Protein binding in rat assessed as as fraction unbound at 5 uM by rapid equilibrium dialysis method; type: ADME; details: plasma
[9] = Apparent permeability in pig LLC-PK1 cells at 5 uM; type: ADME, cell-based, Sus scrofa
[10] = Volume of distribution at steady state in Sprague-Dawley rat at 2 mg/kg, iv; type: ADME, organism-based; details: in vivo, read-out: Vdss; summary of the method: as §1
[11] = Half life in Sprague-Dawley rat at 2 mg/kg, iv; type: ADME, organism-based; details: in vivo; summary of the method: as §1
[12] = Drug metabolism in rat liver microsomes assessed as compound turnover at 1 uM incubated for 30 mins; type: ADME; details: read-out: Drug metabolism
[13] = Volume of distribution at steady state in Sprague-Dawley rat at 1 mg/kg, iv; type: ADME, organism-based; details: in vivo, read-out: Vdss; summary of the method: as §1
[14] = Half life in Sprague-Dawley rat at 1 mg/kg, iv; type: ADME, organism-based; details: in vivo; summary of the method: as §1
[15] = Clearance in Sprague-Dawley rat at 1 mg/kg, iv; type: ADME, organism-based; details: in vivo; summary of the method: as §1

Sequence of Serine/threonine-protein kinase pim-2 (Q9P1W9 whole entry): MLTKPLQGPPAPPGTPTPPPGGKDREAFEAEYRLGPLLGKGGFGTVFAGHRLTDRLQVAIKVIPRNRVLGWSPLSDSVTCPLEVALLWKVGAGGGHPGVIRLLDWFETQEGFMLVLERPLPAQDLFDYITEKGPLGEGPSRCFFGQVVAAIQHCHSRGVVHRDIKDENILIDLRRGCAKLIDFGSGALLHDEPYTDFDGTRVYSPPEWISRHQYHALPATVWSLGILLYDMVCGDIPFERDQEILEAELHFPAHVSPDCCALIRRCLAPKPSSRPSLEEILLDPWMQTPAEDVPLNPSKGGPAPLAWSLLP

Compound	IC50 [1] [pM]	IC50 [2] [pM]	IC50 [3] [pM]	solubility thermodynamic [4] [µM]	also measured
CCCNc1nc2c(-c3cc4c([nH]3)CCNC4=O)cccc2nc1C	2000	–	–	–	–
Cc1nc2cccc3c2nc1NC/C=C\C[C@@H]1CNC(=O)c2cc-3[nH]c21	1000	2000	370000	–	–
Cc1nc2cccc3c2nc1NC[C@@H](C)CC[C@H]1CNC(=O)c2cc-3[nH]c21	300	300	37000	< 5	–
Cc1nc2cccc3c2nc1N[C@H](C)/C=C/C[C@H]1CNC(=O)c2cc-3[nH]c21	50	300	20000	< 5	–
C/C1=C/C[C@H]2CNC(=O)c3cc([nH]c32)-c2cccc3nc(C)c(nc23)NC1	200	400	14000	23 (≈ 8.27 µg/mL)	metabolised at 0.5 h, 1 µM [5]: 17%; bioavailability [6]: 17%; clearance [7]: 15.8 mL/min/kg; fraction unbound at 5 µM [8]: 0.016; Papp at 5 µM [9]: 40 ×10⁻⁶ cm/s; Vd [10]: 1.8 L/kg; half-life [11]: 6.1 h; metabolised at 0.5 h, 1 µM [12]: 42%
CCCCNc1nc2c(-c3cc4c([nH]3)CCNC4=O)cccc2nc1C	2000	3000	–	–	–
Cc1nc2cccc3c2nc1NC[C@H](C)CC[C@H]1CNC(=O)c2cc-3[nH]c21	400	500	25000	< 5	–
Cc1nc2cccc3c2nc1NC/C=C/C[C@@H]1CNC(=O)c2cc-3[nH]c21	1000	1000	880000	–	–
Cc1nc2cccc3c2nc1N[C@@H](C)/C=C/C[C@H]1CNC(=O)c2cc-3[nH]c21	300	600	26000	< 5	–
Cc1nc2cccc3c2nc1N[C@H](C)CCC[C@H]1CNC(=O)c2cc-3[nH]c21	200	100	37000	< 5	–
Cc1nc2cccc3c2nc1NCCCC[C@@H]1CNC(=O)c2cc-3[nH]c21	200	400	100000	–	–
Cc1nc2cccc3c2nc1NC/C=C\C[C@H]1CNC(=O)c2cc-3[nH]c21	70	60	21000	< 5	–
Cc1nc2cccc3c2nc1N[C@@H](C)CCC[C@H]1CNC(=O)c2cc-3[nH]c21	400	1000	40000	< 5	–
Cc1nc2cccc3c2nc1NC/C=C/C[C@H]1CNC(=O)c2cc-3[nH]c21	500	1000	106000	< 5	–
Cc1nc2cccc3c2nc1NCCCC[C@H]1CNC(=O)c2cc-3[nH]c21	50	70	20000	7 (≈ 2.43 µg/mL)	–
Cc1nc2cccc(-c3cc4c([nH]3)CCNC4=O)c2nc1Nc1ccccc1	2000	3000	184000	–	–
C/C1=C\C[C@H]2CNC(=O)c3cc([nH]c32)-c2cccc3nc(C)c(nc23)NC1	80	100	16000	27 (≈ 9.7 µg/mL)	metabolised at 0.5 h, 1 µM [5]: 45%; Vd [13]: 3.1 L/kg; bioavailability [6]: 35%; fraction unbound at 5 µM [8]: 0.0071; Papp at 5 µM [9]: 33 ×10⁻⁶ cm/s; half-life [14]: 2.8 h; metabolised at 0.5 h, 1 µM [12]: 45%; clearance [15]: 40 mL/min/kg

Reference: ChEMBL document CHEMBL3808325, “Discovery and Optimization of Macrocyclic Quinoxaline-pyrrolo-dihydropiperidinones as Potent Pim-1/2 Kinase Inhibitors” (ACS Med Chem Lett, 2016)
